The values that follow come from ChEMBL document CHEMBL1811833, “Phenylimino-10H-anthracen-9-ones as novel antimicrotubule agents-synthesis, antiproliferative activity and inhibition of tubulin polymerization” (Bioorg Med Chem, 2011).

Active and inactive are the calls of the source. No cut-off for these calls is given here. Bounds are passed on as bounds.

For one test, the system named is K562. The test can be described thus: Antiproliferative activity against human K562 cells after 48 hrs by hemocytometer. The class given is functional, cell-based. As to conditions: K562, 48 h. The gist of the method: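 K562 human erythroid leukemia cells were treated with drug for 48 h, and the cells were then counted directly with a hemocytometer. IC50 is the concentration giving 50% inhibition of cell growth. Values are means of at least three independent determinations.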

Test [1] addresses T1, Tubulin (Sus scrofa, UniProt P02554+P02550). The test can be described thus: Inhibition of pig brain tubulin polymerization after 30 mins by turbidimetry analysis.
Test [2] can be described thus: Antiproliferative activity against rat LT12 cells after 48 hrs by XTT assay. The class given is functional, cell-based. As to conditions: LT12, 48 h. (Formazan colour is commonly taken as a measure of viable cells.)
Test [3] can be described thus: Antiproliferative activity against rat multiple drug-resistant LT12 cells after 48 hrs by XTT assay. Type of test: functional, cell-based. Particulars: LT12, 48 h. The gist of the method:
(§1)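 Cells were exposed to test compound for 48 h and growth was read by XTT proliferation assay. Experiments were run in at least two replicates (n = 2). IC50 was calculated from dose–response curves by nonlinear regression.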

Test [4] has as its system L1210. The test can be described thus: Antiproliferative activity against mouse VCR-resistant L1210 cells after 48 hrs by XTT assay. Type of test: functional, cell-based. As to conditions: L1210, 48 h. The procedure, abridged: as §1
Test [5] can be described thus: Cell cycle arrest in human KB/HeLa cells assessed as accumulation of cells at G2/M phase after 24 hrs by flow cytometry. The class given is functional, cell-based. The gist of the method:
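Sub-confluent KB/HeLa cells were exposed to a range of compound concentrations for 24 h. The cells were then permeabilized and stained with propidium iodide, and DNA content was measured by flow cytometry. The percentage of cells in G2/M was plotted against concentration, and EC50 is the concentration giving 50% of cells arrested in G2/M. At least two replicates were run, with nonlinear regression fitting.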
In general terms: A flow cytometer gives signals particle by particle.

Test [6] in a line: Cytotoxicity against human KB/HeLa cells after 48 hrs by XTT assay. Type of test: functional, cell-based. The procedure, abridged:
as §1

Test [7] in a line: Cytotoxicity against ponasterone A-induced human RKOp27 cells with ectopic inducible expression of CDK inhibitor-kip1 after 48 hrs by XTT assay. Type of test: functional, cell-based. Particulars: RKOp27, 48 h. The procedure, abridged:
as §1

The nature of test [8]: Cytotoxicity against non induced human RKOp27 cells after 48 hrs by XTT assay. Type of test: functional, cell-based. As to conditions: RKOp27, 48 h. The procedure, abridged:
as §1

The test system of test [9] is P388. The test is described as follows: Antiproliferative activity against ADR-resistant mouse P388 cells after 48 hrs by XTT assay. The class given is functional, cell-based. As to conditions: P388, 48 h. The gist of the method: as §1
The subject of the next test is NCI-H460. The test is described as follows: Cytotoxicity against human NCI-H460 cells after 48 hrs by XTT assay. Type of test: functional, cell-based. Particulars: NCI-H460, 48 h. The gist of the method: as §1
The target in test [10] is T1, Tubulin. The test can be described thus: Displacement of [3H]colchicine from biotinylated pig brain tubulin after 2 hrs by competitive scintillation proximity assay. For orientation: Loss of bound radioactivity is the signal in a displacement assay; it reports binding, not function.
Test [11] deals with P388. The test is described as follows: Antiproliferative activity against mouse P388 cells after 48 hrs by XTT proliferation assay. The class given is functional, cell-based. Particulars: P388, 48 h. The gist of the method:
as §1

For a further test, the system named is SF-268. The test can be described thus: Cytotoxicity against human SF268 cells after 48 hrs by XTT assay. The class given is functional, cell-based. As to conditions: SF-268, 48 h. The gist of the method: as §1
Test [12] relates to L1210. The test is described as follows: Antiproliferative activity against mouse L1210 cells after 48 hrs by XTT assay. The class given is functional, cell-based. As to conditions: L1210, 48 h. The gist of the method: as §1
Another test concerns the target Tubulin (Sus scrofa) (UniProt P02554+P02550). The test is described as follows: Displacement of [3H]paclitaxel from biotinylated pig brain tubulin after 2 hrs by competitive scintillation proximity assay.
Another test has as its system SK-OV-3. The test can be described thus: Cytotoxicity against human SKOV3 cells after 48 hrs by XTT assay. As to conditions: SK-OV-3, 48 h. Type of test: functional, cell-based. The procedure, abridged:
as §1

Regarding `COc1ccc(N=C2c3ccccc3C(=O)c3ccccc32)c(OC)c1`, the IC50 (commonly the point on the concentration scale where inhibition reaches its midpoint) in the test with K562 came out at 3400 nM; at Tubulin [1], 1600 nM.

As for `CC[C@]1(O)C[C@@H]2CN(CCc3c([nH]c4ccccc34)[C@@](C(=O)OC)(c3cc4c(cc3OC)N(C)[C@H]3[C@@](O)(C(N)=O)[C@H](O)[C@]5(CC)C=CCN6CC[C@]43[C@@H]65)C2)C1` [VINDESINE], the half-maximal inhibitory concentration (IC50) was 1 nM in test [2], 260 nM in [3] and more than 5000 nM in the test on L1210 [4].

As to `COc1cc2c(c(OC)c1OC)-c1ccc(OC)c(=O)cc1[C@@H](NC(C)=O)CC2` [COLCHICINE], the EC50 (usually the concentration needed to bring the measured effect to its halfway point) in test [5] amounted to 14 nM. Moreover, the figures for the half-inhibitory concentration (IC50) in test [6], in [7] and in [8] were 30 nM, more than 10000 nM and 20 nM, respectively.

Regarding `CC(=O)O[C@H]1C(=O)[C@@]2(C)[C@H]([C@H](OC(=O)c3ccccc3)[C@]3(O)C[C@H](OC(=O)[C@H](O)[C@@H](NC(=O)c4ccccc4)c4ccccc4)C(C)=C1C3(C)C)[C@]1(OC(C)=O)CO[C@@H]1C[C@@H]2O` [PACLITAXEL], the 50% inhibitory concentration (IC50) in the test on P388 [9] is more than 5000 nM; in [6], 10 nM; in test [3] it was 400 nM; in test [7], more than 3000 nM; in the test on L1210 [4], more than 5000 nM; in [8], 10 nM. The concentration giving a half-maximal response (EC50) in test [5] was 49 nM.

For `COc1cc(N=C2c3ccccc3C(=O)c3ccccc32)cc(OC)c1OC`, the concentration for half-maximal inhibition (IC50) in the test on K562 is more than 30000 nM; on Tubulin [1] it was more than 10000 nM.

Consider `CC[C@]1(O)C[C@H]2CN(CCc3c([nH]c4ccccc34)[C@@](C(=O)OC)(c3cc4c(cc3OC)N(C=O)[C@H]3[C@@](O)(C(=O)OC)[C@H](OC(C)=O)[C@]5(CC)C=CCN6CC[C@]43[C@@H]65)C2)C1` [VINCRISTINE], for which, in [5], the EC50 is 2.4 nM.

As to `COc1ccc(N=C2c3cccc(Cl)c3C(=O)c3c(Cl)cccc32)cc1O`, the IC50 is 180 nM with NCI-H460; 2600 nM at Tubulin [10]; 300 nM in the test on P388 [9]; 110 nM with K562; 310 nM in [2]; 230 nM in the test with P388 [11]. For the same molecule, the IC50 in [6] is 150 nM; in the test with SF-268, 150 nM; in [3], 160 nM; in the test on L1210 [12], 190 nM; against Tubulin [1] it was 1110 nM; in test [7], more than 9000 nM. Also, the IC50 in the test with L1210 [4] came to 190 nM; in test [8], 160 nM; in the test on SK-OV-3, 100 nM. The EC50 in [5] is 121 nM. Also, the outcome on Tubulin (Sus scrofa) was inactive.

With `O=C1c2ccccc2C(=Nc2ccccc2)c2ccccc21`, the half-inhibitory concentration (IC50) in the test with K562 was found to be 6800 nM; against Tubulin [1], 1450 nM.

Turning to `COC(=O)Nc1nc2cc(C(=O)c3cccs3)ccc2[nH]1` [NOCODAZOLE], the concentration for a half-maximal effect (EC50) in [5] worked out at 91 nM. For the same molecule, the IC50 is 40 nM in test [2]; 140 nM in [6]; 70 nM in [3]; more than 10000 nM in test [7]; 110 nM in test [8].

In turn, `COc1ccc(OC)c(N=C2c3ccccc3C(=O)c3ccccc32)c1` came in with an IC50 in the test on K562 of 870 nM.

For `COc1cccc(NN=C2c3ccccc3C(=O)c3ccccc32)c1`, the IC50 is 9000 nM with K562 and more than 10000 nM against Tubulin [1].

`COc1ccc(N=C2c3ccccc3C(=O)c3ccccc32)cc1`: the IC50 in the test on K562 is 680 nM; at Tubulin [1] it was 1900 nM.

For `COc1ccc(NN=C2c3ccccc3C(=O)c3ccccc32)cc1`, the IC50 in the test with K562 is 8410 nM; against Tubulin [1], more than 10000 nM.

On to `O=C1c2ccccc2C(=NNc2ccccc2)c2ccccc21`, for which the IC50 at Tubulin [1] was more than 10000 nM.

Take `O=C1c2ccccc2C(=Nc2ccc3c(c2)OCO3)c2ccccc21`: half-maximal inhibition in the test on K562 (IC50) required 2670 nM.

Consider `COc1cc(NN=C2c3ccccc3C(=O)c3ccccc32)cc(OC)c1OC`, for which the values for the IC50 in the test on K562 and against Tubulin [1] were 2740 nM and more than 10000 nM, respectively.

With `COc1ccc(OC)c(NN=C2c3ccccc3C(=O)c3ccccc32)c1`, the IC50 is more than 80000 nM in the test on K562 and more than 10000 nM at Tubulin [1].

Regarding `COc1ccc(N=C2c3ccccc3C(=O)c3ccccc32)cc1O`, the IC50 with NCI-H460 turned out to be 210 nM; on Tubulin [10] it was 1100 nM; in the test with P388 [9] it was 230 nM; in the test with K562, 130 nM; in test [2], 180 nM; with P388 [11], 230 nM. In addition, the IC50 in test [6] is 220 nM; in the test on SF-268, 340 nM; in test [3], 140 nM; in the test on L1210 [12], 290 nM; at Tubulin [1] it was 440 nM; in [7] it was more than 9000 nM. Moreover, the half-maximal inhibitory concentration (IC50) in the test on L1210 [4] was 220 nM; in test [8], 170 nM; in the test on SK-OV-3, 160 nM. For the same molecule, in test [5], the EC50 worked out at 359 nM. Besides, the outcome at Tubulin (Sus scrofa) was inactive.

Regarding `COc1cc(N=C2c3ccccc3C(=O)c3ccccc32)cc(OC)c1`, the concentration for half-maximal inhibition (IC50) in the test on K562 turned out to be 730 nM; on Tubulin [1] it was 1600 nM.

On to `COc1ccc(N=C2c3ccccc3C(=O)c3ccccc32)cc1OC`, for which the results for the IC50 with K562 and against Tubulin [1] were 9300 nM and 3600 nM, respectively.

`COc1ccc(N=C2c3cccc(Cl)c3C(=O)c3c(Cl)cccc32)cc1`: in the test with K562, the IC50 was 520 nM.
